Data set [1] has as its system Escherichia coli. Briefly: Antibacterial activity against Escherichia coli ATCC 25922 at 1 mg/mL after 24 hrs by agar-well diffusion method. In kind it is functional. The conditions noted are these: ATCC 25922, 24 h, read-out: IZ. The procedure, abridged:
(§1)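 Well diffusion on Mueller-Hinton agar seeded with 24 h old cultures. Test compounds dissolved in DMSO at 1, 0.5 and 0.25 mg/mL. 6 mm wells were punched with a sterile cork borer, test solutions added, and plates incubated 24 h at 37 °C.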
Background: A growth-free zone around the sample is the usual read-out of agar diffusion tests.

Data set [2] deals with Staphylococcus aureus. Briefly: Antibacterial activity against Staphylococcus aureus ATCC 25923 at 1 mg/mL after 24 hrs by agar-well diffusion method. Format: functional. The conditions noted are these: ATCC 25923, 24 h, read-out: IZ. In outline:
as §1

In data set [3] the test system is Pseudomonas aeruginosa. Kind of data set: Antibacterial activity against Pseudomonas aeruginosa ATCC 27853 at 1 mg/mL after 24 hrs by agar-well diffusion method. In kind it is functional. The conditions noted are these: ATCC 27853, 24 h, read-out: IZ. The procedure, abridged: as §1
For data set [4], the system named is Escherichia coli. Kind of data set: Antibacterial activity against Escherichia coli ATCC 25922 at 0.5 mg/mL after 24 hrs by agar-well diffusion method. Format: functional. The conditions noted are these: ATCC 25922, 24 h, read-out: IZ. The procedure, abridged:
as §1

Data set [5] has as its system Staphylococcus aureus. Briefly: Antibacterial activity against Staphylococcus aureus ATCC 25923 at 0.5 mg/mL after 24 hrs by agar-well diffusion method. In kind it is functional. The conditions noted are these: ATCC 25923, 24 h, read-out: IZ. In outline: as §1
In data set [6] the test system is Pseudomonas aeruginosa. Briefly: Antibacterial activity against Pseudomonas aeruginosa ATCC 27853 at 0.5 mg/mL after 24 hrs by agar-well diffusion method. In kind it is functional. The conditions noted are these: ATCC 27853, 24 h, read-out: IZ. In outline:
as §1

The test system of data set [7] is Escherichia coli. Kind of data set: Antibacterial activity against Escherichia coli ATCC 25922 at 0.25 mg/mL after 24 hrs by agar-well diffusion method. In kind it is functional. The conditions noted are these: ATCC 25922, 24 h, read-out: IZ. In outline: as §1
Data set [8] concerns Staphylococcus aureus. Briefly: Antibacterial activity against Staphylococcus aureus ATCC 25923 at 0.25 mg/mL after 24 hrs by agar-well diffusion method. In kind it is functional. The conditions noted are these: ATCC 25923, 24 h, read-out: IZ. In outline:
as §1

The subject of data set [9] is Pseudomonas aeruginosa. Kind of data set: Antibacterial activity against Pseudomonas aeruginosa ATCC 27853 at 0.25 mg/mL after 24 hrs by agar-well diffusion method. In kind it is functional. The conditions noted are these: ATCC 27853, 24 h, read-out: IZ. In outline: as §1
For data set [10], the system named is Aspergillus flavus. Briefly: Antifungal activity against Aspergillus flavus MTCC 3306 at 1 mg/mL after 72 hrs by agar-well diffusion method. In kind it is functional. The conditions noted are these: MTCC 3306, 72 h, read-out: DIZ. In outline: (§2)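 Fungal spore suspensions made in normal saline were spread onto agar adjusted to pH 5.7, then dried 1 h at 37 °C. Wells were cut and loaded with test compounds in DMSO at different concentrations, with a DMSO control. Plates run in triplicate at 25 °C for 72 h. Read-out was inhibition zone diameter.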

A short description of data set [11]: Antifungal activity against Chrysosporium keratinophilum MTCC 2827 at 1 mg/mL after 72 hrs by agar-well diffusion method. Format: functional. In outline: as §2
The subject of data set [12] is Candida albicans. Briefly: Antifungal activity against Candida albicans MTCC 3017 at 1 mg/mL after 72 hrs by agar-well diffusion method. In kind it is functional. The conditions noted are these: MTCC 3017, 72 h, read-out: DIZ. In outline:
as §2

Data set [13] deals with Aspergillus flavus. Kind of data set: Antifungal activity against Aspergillus flavus MTCC 3306 at 0.5 mg/mL after 72 hrs by agar-well diffusion method. In kind it is functional. The conditions noted are these: MTCC 3306, 72 h, read-out: DIZ. In outline: as §2
Data set [14] can be described thus: Antifungal activity against Chrysosporium keratinophilum MTCC 2827 at 0.5 mg/mL after 72 hrs by agar-well diffusion method. In kind it is functional. The procedure, abridged: as §2
Data set [15] relates to Candida albicans. Briefly: Antifungal activity against Candida albicans MTCC 3017 at 0.5 mg/mL after 72 hrs by agar-well diffusion method. Format: functional. The conditions noted are these: MTCC 3017, 72 h, read-out: DIZ. In outline:
as §2

Data set [16] has as its system Aspergillus flavus. Briefly: Antifungal activity against Aspergillus flavus MTCC 3306 at 0.25 mg/mL after 72 hrs by agar-well diffusion method. In kind it is functional. The conditions noted are these: MTCC 3306, 72 h, read-out: DIZ. In outline:
as §2

Data set [17] is described as follows: Antifungal activity against Chrysosporium keratinophilum MTCC 2827 at 0.25 mg/mL after 72 hrs by agar-well diffusion method. Format: functional. The procedure, abridged:
as §2

The subject of data set [18] is Candida albicans. Briefly: Antifungal activity against Candida albicans MTCC 3017 at 0.25 mg/mL after 72 hrs by agar-well diffusion method. Format: functional. The conditions noted are these: MTCC 3017, 72 h, read-out: DIZ. In outline: as §2
For data set [19], the system named is Radical scavenging activity. Briefly: Antioxidant activity assessed as DPPH free radical scavenging activity at 100 uM after 30 mins. Format: functional. In outline:
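Sample brought to 1 mL with MeOH and mixed with 3 mL fresh 0.1 mM DPPH. Kept 30 min in the dark, then absorbance read at 517 nm. A DPPH control without sample was included. Scavenging (%) = [(Abs control − Abs sample)/Abs control] × 100.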
On the technique in general: The DPPH test is a chemical assay of radical scavenging.

For data set [20], the system named is Mus musculus. Kind of data set: Acute toxicity in Swiss albino mouse assessed as behavioral changes up to 3000 mg/kg, po in single dose measured up to 24 hrs. In kind it is organism-based. Set-up: dose 3000 mg/kg, route oral. The conditions noted are these: in vivo. The procedure, abridged: (§3)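 Single oral dose per OECD acute oral toxicity guidelines, 250 to 3000 mg/kg, given as a fine suspension in double distilled water with Tween 80. Toxic symptoms and behavioral changes observed continuously for 4 h, then at 8, 12 and 24 h; deaths recorded.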

In data set [21] the test system is Mus musculus. Briefly: Acute toxicity in Swiss albino mouse assessed as mortality up to 3000 mg/kg, po in single dose measured up to 24 hrs. The conditions noted are these: in vivo. In kind it is organism-based. Set-up: dose 3000 mg/kg, route oral. In outline: as §3
For data set [22], the system named is Mus musculus. Briefly: Acute toxicity in Swiss albino mouse assessed as behavioral changes at >2000 mg/kg, po in single dose measured up to 24 hrs. In kind it is organism-based. The conditions noted are these: in vivo. The procedure, abridged: as §3
The test system of data set [23] is Mus musculus. Kind of data set: Acute toxicity in Swiss albino mouse assessed as mortality at >2000 mg/kg, po in single dose measured up to 24 hrs. In kind it is organism-based. The conditions noted are these: in vivo. The procedure, abridged: as §3

In ChEMBL document CHEMBL1909541, “Hantzsch reaction: synthesis and characterization of some new 1,4-dihydropyridine derivatives as potent antimicrobial and antioxidant agents” (Eur J Med Chem, 2011) one finds zone of inhibition, inhibition zone (IZ) and Activity data, which are given here for 3 molecules.

As for `CCOC(=O)C1=C(C)NC(C)=C(C(=O)OCC)C1c1c[nH]nc1-c1ccc(SC)cc1`, the zone of inhibition at 1000 µg/mL in data set [1] is 17 mm; in data set [2], 16 mm; in data set [3], 14 mm; in [10] it was 0 mm; in [12], 0 mm. Besides, the zone of inhibition at 500 µg/mL came to 12 mm in data set [4]; 12 mm in data set [5]; 11 mm in data set [6]; 0 mm in data set [13]; 0 mm in [15]. Further, the zone of inhibition at 250 µg/mL amounted to 9 mm in [7]; 10 mm in data set [8]; 8 mm in data set [9]; 0 mm in data set [16]; 0 mm in data set [18]. Besides, the inhibition zone (IZ) in [11], in data set [14] and in data set [17] was 0 mm in each case. Besides, the results for the Activity in data set [19], in [20] and in data set [21] were 61.1%, “Non-toxic” and “Non-toxic”, respectively.

Turning to `CCOC(=O)C1=C(C)NC(C)=C(C(=O)OCC)C1c1c[nH]nc1-c1ccc(Cl)cc1`, the zone of inhibition at 1000 µg/mL in [1] is 17 mm; in [2], 15 mm; in [3], 16 mm; in [10], 2 mm; in [12], 4 mm. Moreover, the zone of inhibition at 500 µg/mL in data set [4] was 12 mm; in [5] it was 10 mm; in [6], 13 mm; in data set [13], 0 mm; in [15], 2 mm. Moreover, the zone of inhibition at 250 µg/mL stood at 10 mm in [7]; 8 mm in data set [8]; 10 mm in data set [9]; 0 mm in data set [16]; 0 mm in data set [18]. The results for the inhibition zone (IZ) in data set [11], in data set [14] and in [17] were 3 mm, 0 mm and 0 mm, respectively. In addition, the Activity in data set [19] is 62.3%; in data set [22], “Toxic”; in data set [23], “Toxic”.

Take `CCOC(=O)C1=C(C)NC(C)=C(C(=O)OCC)C1c1c[nH]nc1-c1ccc(-c2ccccc2)cc1`: the zone of inhibition at 1000 µg/mL stood at 13 mm in [1]; 16 mm in [2]; 17 mm in data set [3]; 5 mm in data set [10]; 6 mm in data set [12]. Moreover, the zone of inhibition at 500 µg/mL was 10 mm in data set [4]; 12 mm in [5]; 13 mm in data set [6]; 2 mm in data set [13]; 4 mm in data set [15]. Besides, the zone of inhibition at 250 µg/mL was determined as 7 mm in [7]; 10 mm in [8]; 11 mm in [9]; 1 mm in data set [16]; 2 mm in [18]. In addition, the figures for the inhibition zone (IZ) in data set [11], in [14] and in data set [17] were 3 mm, 0 mm and 0 mm, respectively. The Activity in data set [19] was 65.3%; in data set [20], “Non-toxic”; in data set [21], “Non-toxic”.
